The inhibition is the relative decrease from the control value, in per cent. A word on the IC50: it is the concentration needed to halve the response being measured.

Calls of active or inactive are those of the source. The rule behind the calls is not given here.

In one test the target is T1, Phospholipase A2 (Apis mellifera) (UniProt B7UUK1).
T1 sequence (whole entry): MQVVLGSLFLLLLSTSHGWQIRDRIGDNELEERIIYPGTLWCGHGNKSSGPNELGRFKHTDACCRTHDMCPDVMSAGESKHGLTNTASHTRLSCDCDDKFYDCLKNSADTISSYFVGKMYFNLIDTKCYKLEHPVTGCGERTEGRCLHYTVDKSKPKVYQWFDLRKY
Nature of the test: Inhibition of bee venom PLA2 assessed as inactivation of enzyme at 1.6 ug/ml. Set-up: scale not given: the % may be the effect or the level left.
Conditions: not given
The essentials:
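³H-dipalmitoyl phosphatidylcholine (1.36 mM, Triton X-100 mixed micelles) in 10 mM HEPES, 1 mM CaCl2, pH 7.4. Bee venom PLA2 (100 units/ml) preincubated 1 h at 41° with compound from 10 mg/ml stock, then added to substrate for 15 sec at 41°. Acid-quenched, released palmitic acid extracted and scintillation counted, corrected for background and extraction efficiency. % inactivation vs vehicle, triplicate mean.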
For `Oc1cc(Cc2c(O)cc(O)c(Br)c2O)c(Br)c(Br)c1O`, the Activity is 96%.

Regarding `Oc1cc(Cc2c(O)c(Br)c(O)c(Cc3cc(O)c(O)c(Br)c3Br)c2O)c(Br)c(Br)c1O`, the Activity is 96%.

The next test addresses T2, Phospholipase A2, membrane associated (Homo sapiens) (UniProt P14555).
T2 sequence (whole entry): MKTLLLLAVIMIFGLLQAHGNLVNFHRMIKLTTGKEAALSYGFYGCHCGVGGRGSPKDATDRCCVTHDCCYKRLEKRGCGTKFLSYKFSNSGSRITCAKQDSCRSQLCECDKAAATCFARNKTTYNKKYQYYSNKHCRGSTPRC
Nature of the test: Inhibition of human synovial fluid-PLA2. To be noted: concentration not given here.
Regarding `CC1=C(CC/C(C)=C/CC/C(C)=C/CCC2=CC(=O)OC2O)C(C)(C)CCC1` (stereo unspecified) [LUFFARIELLOLIDE], the inhibition is 98%.

Another test addresses T1, Phospholipase A2 (Apis mellifera). Nature of the test: Inhibition of bee venom PLA2 assessed as inactivation of enzyme at 2 ug/ml. Set-up: scale not given: the % may be the effect or the level left.
Conditions: not given
Turning to `CCCC(=O)O[C@H]1[C@@H](O)[C@@]23C(CC[C@H]4C(=O)O[C@@H](O[C@H]2O)[C@H]43)[C@@]2(C)CCCC(C)(C)[C@@H]12` (stereo partly specified), the Activity was found to be 44%.

`CCCC(=O)O[C@H]1[C@@H](OC(C)=O)[C@@]23C(CC[C@H]4C(=O)O[C@@H](O[C@H]2O)[C@H]43)[C@@]2(C)CCCC(C)(C)[C@H]12` (stereo partly specified): the Activity stood at 50%.

Take `C=C1CCCC(C)(C)[C@@H]2CC[C@@](C)([C@H]3[C@H]4CC(=O)O[C@H]4O[C@H]3O)[C@H]12`: the Activity came out at 48%.

On to `C=C([C@@H]1[C@@H](OC(C)=O)O[C@@H]2OC(=O)C[C@@H]21)[C@H]1CC[C@H]2C(C)(C)CCC[C@]12C`, for which the Activity amounted to 66%.

In the case of `CC1=CC2C[C@]3(O)OC(=O)C=C3C(C)(C)C2CC1` (stereo partly specified), the Activity came out at 60%.

For `CCCC(=O)O[C@@H]1C[C@H]2C(C)(C)CCC[C@]2(C)C2CC[C@H]3C(=O)O[C@H]4O[C@@H](O)[C@]21[C@H]43` (stereo partly specified), the Activity was 65%.

For the molecule `CC1=C[C@H]2Cc3occc3C(C)(C)[C@H]2CC1`, the result was inactive.

As for `CC1=CC2C[C@]34OC(=O)C[C@]3(O4)C(C)(C)C2CC1` (stereo partly specified), the result was inactive.

In the case of `CC1=C[C@H]2Cc3ccoc3C(C)(C)[C@H]2CC1`, the result was inactive.

For the molecule `CC1=CC(CC2=CC(=O)OC2O)C(C(C)C)CC1` (stereo unspecified), the Activity was determined as 60%.

For `CC(=O)O[C@@H]1O[C@H]2OC(=O)[C@H](C)C3=C([C@@]4(C)CCCC(C)(C)C4)C[C@@H](OC(C)=O)[C@@H]1[C@H]32`, the Activity is 60%.

A further test has the same target. Kind of test: Inhibition of bee venom PLA2 at 4 uM.
Conditions: not given
For the molecule `CC1(C)CCC[C@]2(C)[C@H]3C[C@@H](O)[C@]4(C)[C@H](C=O)C(C=O)=CC[C@H]4[C@]3(C)CC[C@@H]12`, the inhibition is below 70%.

The target of a further test is T3, Phospholipase A2 (Apis mellifera, UniProt B7UUK1).
T3 sequence (B7UUK1 whole entry): T1 sequence (whole entry)
Kind of test: (§1) Inhibition of bee venom PLA2.
Conditions: not given
`CC1=C(CC/C(C)=C/CC/C(C)=C/CCC2=CC(=O)OC2O)C(C)(C)CCC1` (stereo unspecified) [LUFFARIELLOLIDE] yielded an IC50 of 230 nM.

In turn, `CC(=O)O[C@H]1C[C@@H]2[C@@]3(C)CCCC(C)(C)[C@@H]3CC[C@@]2(C)[C@@H]2CC=C(C=O)[C@H](C=O)[C@@]12C` [SCALARADIAL] gave an IC50 of 70 nM.

For `CC1(C)CCC[C@]2(C)[C@H]3C[C@@H](O)[C@]4(C)[C@@H](C=O)C(C=O)=CC[C@H]4[C@]3(C)CC[C@@H]12`, it took 200 nM to reach half-maximal inhibition (IC50).

Take `CC1=C(CC/C(C)=C/CC/C(C=O)=C\C=C\C2=CC(=O)O[C@H]2O)C(C)(C)CCC1`: half-maximal inhibition (IC50) was put at 280 nM.

With `CC1=C(CC/C(C)=C/CCC2=CC[C@H](C3=CC(=O)O[C@H]3O)O[C@H]2O)C(C)(C)CCC1` [MANOALIDE], the concentration for half-maximal inhibition (IC50) came out at 40 nM.

In a further test the target is T1, Phospholipase A2 (Apis mellifera). The test is described as §1.
Conditions: not given
Regarding `C=C1CCC[C@H]2[C@](C)(CC3=C(O)C(=O)C=C(OC)C3=O)[C@@H](C)CC[C@]12C`, the result was inactive.

The values are drawn from ChEMBL document CHEMBL1150062, “Phospholipase A2 inhibitors from marine organisms” (J Nat Prod, 1992).
